Calls of active or inactive are those of the source. The rule behind the calls is not given here.

Experiment [1] relates to HeLa. Kind of experiment: Cytotoxicity against human HeLa cells assessed as reduction in cell viability incubated for 48 hrs by MTT assay. The class given is functional, cell-based. Summed up: (§1)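 Cells plated at 3000-4500 per well and treated after 24 h. DMSO stocks (20 mM) were diluted in medium to final DMSO <0.1%, twofold series […], 48 h. MTT (0.5 mg/mL) was added for 4 h, formazan dissolved in DMSO, absorbance read at 570 nm.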
(Tetrazolium dyes change colour on reduction, which living cells bring about.)

In experiment [2] the test system is MCF7. Kind of experiment: Cytotoxicity against human MCF-7 cells assessed as reduction in cell viability incubated for 48 hrs by MTT assay. To be noted: MCF7, 48 h. It is filed as functional, cell-based. Summed up: as §1
Experiment [3] has as its system BT-474. Kind of experiment: Induction of morphological changes in human BT-474 cells assessed as […] incubated for 48 hrs by phase-contrast microscope method. It is filed as functional, cell-based. To be noted: dose microM 0.5-2.5, time 48.0 hrs. Summed up:
(§2)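 Plated at 5×10^4 cells/well, dosed after 24 h at 0.5, 1 and 2.5 μM. After 48 h, morphology was examined and photographed under phase-contrast microscopy.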

The subject of experiment [4] is BT-474. Kind of experiment: Induction of morphological changes in human BT-474 cells assessed as loss of cell-cell adhesion incubated for 48 hrs by phase-contrast microscope method. The class given is functional, cell-based. To be noted: dose microM 0.5-2.5, time 48.0 hrs. Summed up:
as §2

Experiment [5] deals with BT-474. Kind of experiment: Induction of apoptosis in human BT-474 cells assessed as non-uniform distribution of chromatin incubated for 48 hrs by acridine orange/ethidium bromide double staining-based fluorescence microscopic analysis. It is filed as functional, cell-based. The following applies: dose microM 0.5-2.5, time 48.0 hrs. The gist of the method:
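Plated at 5×10^4 cells/well, treated after 24 h and held 48 h at 37 °C, 5% CO₂. Acridine orange and ethidium bromide (10 µg/mL each) added in equal volumes, then cells viewed by fluorescence microscopy at 200x.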

Experiment [6] relates to BT-474. Kind of experiment: Cell cycle arrest in human BT-474 cells assessed as increase in accumulation in S phase at 1 uM by propidium iodide staining based flow cytometry(reference value: 2.22%). The class given is functional. The gist of the method: (§3)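 Seeded at 1 x 10⁵ cells/well, after 24 h serum-starved 6 h to synchronize, then returned to FBS-containing medium and treated at 0.5, 1 and 2.5 μM. Harvested cells were PBS-washed, fixed in ice-cold 70% ethanol, stained with propidium iodide (50 μg/mL) plus RNase A for 20 min at 37 °C in the dark. About 10,000 events analysed by flow cytometry.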
Background: In flow cytometry, cells or beads pass a laser one at a time.

Experiment [7] relates to BT-474. Kind of experiment: Cell cycle arrest in human BT-474 cells assessed as decrease in G0/G1 accumulation in phase at 2.5 uM by propidium iodide staining based flow cytometry(reference value: 60.53%). It is filed as functional. Set-up: scale not given: the % may be the effect or the level left. Summed up: as §3
Experiment [8] relates to BT-474. Kind of experiment: Induction of mitochondrial membrane potential loss in human BT-474 cells assessed as depolarized cell population (P2) at 2.5 uM incubated for 48 hrs by JC1 staining based flow cytometry (reference value: 0.48 %). The class given is functional. The gist of the method: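 Cells (1x10⁶/mL) adhered overnight, then exposed to 0.5, 1 and 2.5 μM for 48 h. Collected, PBS-washed, incubated with JC-1 dye (1 μM) for 30 min at 37 °C, washed twice, trypsinized, centrifuged and read by flow cytometry.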

Experiment [9] relates to BT-474. Kind of experiment: Induction of apoptosis in human BT-474 cells assessed as chromatin damage at 0.5 to 2.5 uM incubated for 24 hrs by DAPI staining based DAPI staining based confocal microscopic analysis. To be noted: dose microM 0.5-2.5, time 24.0 hrs. The class given is functional, cell-based.
The subject of experiment [10] is BT-474. Kind of experiment: Induction of apoptosis in human BT-474 cells after 48 hrs by Annexin-V alexa fluor 488/PI staining based flow cytometry analysis. The following applies: dose microM 0.5-2.5, time 48.0 hrs.

For `O=C(c1cn(Cc2cccc(Oc3ccccc3)c2)nn1)N1CCN(S(=O)(=O)c2ccc(Br)cc2)CC1`, the figures for the IC50 in experiment [1] and in experiment [2] were 1020 nM and 2340 nM, respectively. Besides, the outcome in [3], in experiment [4] and in experiment [9] was Active. Moreover, the Activity result was “Dose-dependent effect” in [5]; 5.85% in experiment [6]; 9.09% in experiment [7]; 89.84% in experiment [8]; “Dose-dependent effect” in experiment [10].

In general, IC50 refers to the point on the concentration scale where inhibition reaches its midpoint.

For the origin of these results see ChEMBL document CHEMBL4699431, “Design and synthesis of substituted (1-(benzyl)-1H-1,2,3-triazol-4-yl)(piperazin-1-yl)methanone conjugates: study on their apoptosis inducing ability and tubulin polymerization inhibition” (RSC Med Chem, 2020).
